# Screening data deposited in PubChem by several laboratories.
# EP2 modulator: EP2 receptor modulators, cAMP readout, primary screen, cell-based, HTRF cAMP, PGE2 stimulation; Prostaglandin E2 receptor EP2 subtype (Homo sapiens), P43116; EP2-expressing cells, cAMP HTRF FRET, PGE2 co-stimulation; induction, % at 25 µM; actives 0.83% (n = 260,000);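 active = compounds whose cAMP rise, as percent of the full-agonist control response, exceeds 60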;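 note: rat C6 glioma line stably carrying human EP2 under a CMV promoter; the protocol text gives 20 µM as final concentration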
# GASC-1 inh: inhibitors of GASC-1 histone demethylase, primary screen, biochemical, fluorescence, DELFIA europium; Lysine-specific demethylase 4C (Homo sapiens), Q9H3R0; GST-JMJD2C(1-420) H3K9me3 demethylation; inhibition, % at 2.35 µM; actives 0.069% (n = 330,000); AID 2099, 2009;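 active = more than half of a compound's replicate wells show inhibition beyond 50%, single wells judged on their own value; inconclusive = some, but no more than half, of replicates pass 50% inhibition; inactive = no replicate passes 50% inhibition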;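 note: signal counts dimethyl H3K9 product captured on neutravidin plate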
# Target sequence (Q9H3R0 1-420 limits assumed): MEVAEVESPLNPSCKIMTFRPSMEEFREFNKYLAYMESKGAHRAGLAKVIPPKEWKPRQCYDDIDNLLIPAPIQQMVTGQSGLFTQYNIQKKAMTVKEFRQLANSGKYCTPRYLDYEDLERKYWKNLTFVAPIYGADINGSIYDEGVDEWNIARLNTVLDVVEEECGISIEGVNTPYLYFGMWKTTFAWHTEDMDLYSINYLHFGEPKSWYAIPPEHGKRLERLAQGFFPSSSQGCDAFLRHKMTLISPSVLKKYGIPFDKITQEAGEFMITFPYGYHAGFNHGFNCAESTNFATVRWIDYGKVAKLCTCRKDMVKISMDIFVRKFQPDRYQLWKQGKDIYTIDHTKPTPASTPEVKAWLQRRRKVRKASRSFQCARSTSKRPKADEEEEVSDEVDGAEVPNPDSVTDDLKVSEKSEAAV
# PGE2 EP2 inh: human EP2 receptor antagonists, primary screen, TR-FRET cAMP, C6 glioma cells; Prostaglandin E2 receptor EP2 subtype (Homo sapiens), P43116; C6 glioma cells expressing human EP2; cells stimulated with saturating PGE2; inhibition, % at 25 µM; actives 0.52% (n = 260,000);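 active = percent inhibition above 40 after rounding to a whole number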;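 note: rat C6 glioma host cells with rolipram phosphodiesterase inhibitor present; the protocol text gives 20 µM as final concentration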
# Furin inhibitor: human furin inhibitors, primary screen, biochemical, fluorescence intensity; actives 0.061% (n = 220,000); purified furin, fluorogenic substrate cleavage; P09958; inhibition, % at 20 µM or 30 µM; in the data active = inhibition above about 25%
# NR2E3 ag-1: NR2E3 agonists in two-hybrid cells, primary screen, cell-based, luminescence, CHO-S, Gal4-NCOR/VP16-NR2E3. Photoreceptor-specific nuclear receptor (Homo sapiens), Q9Y5X4. luciferase. inhibition of corepressor binding, % at 3.98 µM. actives 0.35% (n = 360,000);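 active = inhibition above the mean of all tested compounds plus 3 SD, cut at about 70% in these data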;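 note: higher means lower luciferase signal from less NR2E3 corepressor binding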
# NR2E3 ag-2: inhibitors of NR2E3-RetCOR corepressor binding, primary screen, NR2E3 agonist project, biochemical, TR-FRET, GST-NR2E3, biotin-RetCOR. 1536-well. inhibition of corepressor binding, % at 4.78 µM. actives 0.12% (n = 320,000);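 active = percent inhibition above the cutoff of mean plus 3 SD of all tested compounds, set per screening campaign, cut at about 20% in these data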
#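 Format: 1536-well format; test system: GST-NR2E3 and biotin-RetCOR proteins; read-out basis: percent inhibition of TR-FRET ratio; timing: 5 h incubation at 4 °C; detection: time-resolved FRET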
# EP2 cAMP induct: cAMP induction in EP2, EP4, beta2-AR and parental cells, confirmation, counter-screen for EP2 modulator project, cell-based, five parallel assays, C6 glioma, HEK293; shares compounds with EP2 modulator; cAMP HTRF induction; plus low (about EC15) PGE2 agonist; calls only at 20 µM (by protocol); actives 47% (n = 1,300);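 active = cAMP induction above 50% in the main assay while under 30% in all four parallel counter assays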;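 note: rat C6 glioma cells stably expressing human EP2 receptor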
# NR2E3 ag confirm: NR2E3 agonists, confirmation, biochemical, TR-FRET; cell-free NR2E3 corepressor release, 5 h; activation (reported as inhibition), % at 3.98 µM; AID 2379, 2010; shares compounds with NR2E3 ag-2; actives 39% (n = 360); in the data active = activation above about 20%
# PPARg-NCOR2 ctr: agonists of PPARg-NCOR2 corepressor interaction, counter-screen for NR2E3 agonist project, biochemical, TR-FRET; TR-FRET PPARg-NCOR2 coregulator interaction; shares compounds with NR2E3 ag-2; actives 45% (n = 360); inhibition, % at 3.98 µM; AID 504787, 2011; in the data active = inhibition above about 20%
# Hits are given with their value; i = inactive; ? = inconclusive; nt = no result given; + = active, no number; ! = repeats disagree. An excerpt weighted towards active compounds, which were near 1.3% of everything screened.
SMILES,EP2 modulator,GASC-1 inh,PGE2 EP2 inh,Furin inhibitor,NR2E3 ag-1,NR2E3 ag-2,EP2 cAMP induct,others
C=CCc1cccc(/C=N/c2nc3ccccc3n2CC)c1O,84,i,i,i,i,i,i,
O=C(Nc1ncc(Cc2ccccc2F)s1)C1COc2ccccc2O1 (stereo unspecified),i,nt,i,nt,nt,nt,nt,
Cc1cc(C)c(S(=O)(=O)N(C2=NCCS2)S(=O)(=O)c2c(C)cc(C)cc2C)c(C)c1,71,i,i,i,i,i,i,
COc1ccc(C)cc1S(=O)(=O)N1CCC(C(N)=O)(N2CCCCC2)CC1,i,nt,i,nt,nt,nt,nt,
Cc1ccc(N(C(=O)c2snc(C(N)=O)c2N)C(C(=O)NCCC(C)C)c2ccco2)cc1 (stereo unspecified),78,i,i,i,i,i,i,
CCCC/C(=N\NC(=O)c1ccc(Br)o1)c1ccccc1,i,i,i,i,i,i,i,
O=C(O)c1cc2cc(F)ccc2[nH]1,113!,i,i,i,i,i,i,
Cc1nc(NC(=O)COc2ccccc2)sc1C(=O)Nc1ccc(Br)cc1,i,nt,i,nt,nt,nt,nt,
COc1ccc(Cn2nnnc2C(c2cc3c(C)cc(C)cc3[nH]c2=O)N2CCN(C)CC2)cc1 (stereo unspecified),i,nt,i,nt,nt,nt,nt,
CC(C)n1c2ccccc2c2nnc(SCC(=O)Nc3ccccc3C(=O)O)nc21,73,i,i,i,i,26,i,NR2E3 ag confirm=i;PPARg-NCOR2 ctr=i
CCOC(=O)C1CCN(c2c(C(=O)c3ccccc3)cnc3ccc(Cl)cc23)CC1,81,i,i,i,i,i,+,
Cc1ccc(C(=O)C2=C(O)C(=O)N(CCCn3ccnc3)C2c2ccc(OC(C)C)cc2)o1 (stereo unspecified),65,i,i,i,i,28,i,NR2E3 ag confirm=i;PPARg-NCOR2 ctr=i
CC(Sc1cnc2ccccc2n1)C(=O)O (stereo unspecified),68,i,i,i,i,30,i,NR2E3 ag confirm=i;PPARg-NCOR2 ctr=i
N#Cc1c(-c2ccco2)nc(SCc2ccc(F)cc2)[nH]c1=O,75,i,nt,i,i,40,i,NR2E3 ag confirm=i;PPARg-NCOR2 ctr=59
CCOC(=O)COc1cc(Br)c(/C=N/Nc2ccccc2)cc1OC,68,i,nt,i,i,26,i,NR2E3 ag confirm=i;PPARg-NCOR2 ctr=i
COc1ccc(C(=O)/C(=C/O)N=Nc2ccc(F)cc2)cc1,69,i,i,i,i,i,+,
CCn1c(SCC(=O)Nc2ccccc2F)nnc1-c1cccnc1,i,nt,i,nt,nt,nt,nt,
Cc1ccc(S(=O)(=O)c2c(C)cc(C)nc2N2CCCCC2)cc1,70,i,i,i,i,nt,+,
Cc1cc(C)c2[nH]c(=O)c(C(c3nnnn3C(C)(C)C)N3CCc4ccccc4C3)cc2c1 (stereo unspecified),i,nt,i,nt,nt,nt,nt,
COc1cc(S(=O)(=O)N(Cc2cccnc2)Cc2ccco2)ccc1-n1cnnn1,79!,i,i,i,i,i,i,
Cc1ccc(C(Sc2ccccc2)C(Cn2cncn2)C(=O)c2ccccc2)cc1 (stereo unspecified),73,i,i,i,i,i,+,
CCc1ccccc1NC(=O)/C(=C/c1ccco1)c1ccccc1,68,i,i,i,i,i,+,
O=C(CSc1ncnc2c1oc1ccccc12)Nc1ccccc1F,76,i,i,i,i,i,i,
COc1cc(CN2CCC(O)(c3ccccc3)C2)ccc1OC1CCCC1 (stereo unspecified),i,nt,i,nt,nt,nt,nt,
CCc1cc2cc(C)cc(C)c2nc1SCC(=O)N1CCCC1,82,i,i,i,i,i,i,
SMILES,EP2 modulator,GASC-1 inh,PGE2 EP2 inh,Furin inhibitor,NR2E3 ag-1,NR2E3 ag-2,EP2 cAMP induct,others
Cc1cnc(C(=O)N[C@@H](Cn2nc(-c3ccc(F)c(F)c3)ccc2=O)C(C)C)cn1,i,nt,i,nt,nt,nt,nt,
CN(C)c1ncc(S(=O)(=O)c2ccccc2)c(-c2ccccc2Cl)n1,66,i,i,i,i,i,+,
COc1ccc(-n2c(=S)[nH]c3c(oc4ccccc43)c2=O)cc1,68,i,i,i,i,53,i,NR2E3 ag confirm=39;PPARg-NCOR2 ctr=38
CCCn1c(SCC)nc2c1c(=O)[nH]c(=O)n2C,i,nt,i,nt,nt,nt,nt,
CC(C)Cc1nc(N2CCCCC2)c(C#N)c2c1CCC2,89,i,i,i,i,i,i,
CC1(C)OC(c2ccccc2)=C/C(=C/C=Nc2ccccc2)O1,66,i,i,i,i,i,i,
Cc1cc(Br)c2nc3c(c(C(=O)O)c2c1)CCCCC3,77,i,i,i,i,48,i,NR2E3 ag confirm=60;PPARg-NCOR2 ctr=60
Cc1ccccc1NC1=C/C(=N\S(=O)(=O)c2ccc(C(=O)O)cc2)c2ccccc2C1=O,nt,i,nt,nt,i,i,nt,
CC1(C)OC(c2ccccc2)=C/C(=C\C=N\NC(=O)c2ccncc2)O1,i,i,i,i,i,i,nt,
CSc1ccccc1NC(=O)CN(C)Cc1cccc(Cl)c1,66,i,i,i,i,i,+,
CC(C)(C)NCC(O)c1cc(O)cc(O)c1 (stereo unspecified),i,i,i,i,i,i,nt,
CCCCOc1ccc(-c2c(C(=O)Nc3ccccc3)c(C)[nH]c(=S)c2C#N)cc1,73,i,i,i,i,94,i,NR2E3 ag confirm=84;PPARg-NCOR2 ctr=71
COc1ccc(-c2nc3c4cnn(-c5ccccc5)c4ncn3n2)cc1OC,i,nt,i,nt,nt,nt,nt,
CCOC(=O)c1ccc(NC(=O)C2CC(=O)N(c3ccc(OCC)cc3)C2)cc1 (stereo unspecified),i,nt,i,nt,nt,nt,nt,
C[C@H](CN(C)C)C(=O)c1ccccc1C(=O)O,i,nt,i,nt,nt,nt,i,
CCc1cc2ccc(C)cc2nc1SCC(=O)N1CCCC1,i,nt,i,nt,nt,nt,nt,
CCCn1c(C)nc2c(c1=O)c1nc3ccccc3nc1n2CCC1=CCCCC1,72,i,i,i,i,i,i,
C=CC[N+]1(CC(O)COc2cccc3ccccc23)CCOCC1 (stereo unspecified),i,nt,i,nt,nt,nt,nt,
Clc1ccc(-c2nnc3c4ccccc4nc(N4CCOCC4)n23)cc1Cl,i,i,nt,i,i,i,nt,
Cc1cccc(C(=O)c2cnc3ccccc3c2-c2ccccc2)c1,90,i,i,i,i,i,+,
Cc1ccc2c(c1)nnn2C1CCN(CC(=O)Nc2ccc(Br)cc2)CC1,i,nt,i,nt,nt,nt,nt,
